# Source: ChEMBL document CHEMBL4350960, “Structural Basis for E. coli Penicillin Binding Protein (PBP) 2 Inhibition, a Platform for Drug Design” (J Med Chem, 2019)
# Active and inactive are the calls of the source. No cut-off for these calls is given here.
# What was measured:
# [1] = molecular target: T1, Penicillin-binding protein 1A (Escherichia coli K-12) (UniProt P02918); assay: Inhibition of Escherichia coli PBP1a
# T1 sequence (whole entry): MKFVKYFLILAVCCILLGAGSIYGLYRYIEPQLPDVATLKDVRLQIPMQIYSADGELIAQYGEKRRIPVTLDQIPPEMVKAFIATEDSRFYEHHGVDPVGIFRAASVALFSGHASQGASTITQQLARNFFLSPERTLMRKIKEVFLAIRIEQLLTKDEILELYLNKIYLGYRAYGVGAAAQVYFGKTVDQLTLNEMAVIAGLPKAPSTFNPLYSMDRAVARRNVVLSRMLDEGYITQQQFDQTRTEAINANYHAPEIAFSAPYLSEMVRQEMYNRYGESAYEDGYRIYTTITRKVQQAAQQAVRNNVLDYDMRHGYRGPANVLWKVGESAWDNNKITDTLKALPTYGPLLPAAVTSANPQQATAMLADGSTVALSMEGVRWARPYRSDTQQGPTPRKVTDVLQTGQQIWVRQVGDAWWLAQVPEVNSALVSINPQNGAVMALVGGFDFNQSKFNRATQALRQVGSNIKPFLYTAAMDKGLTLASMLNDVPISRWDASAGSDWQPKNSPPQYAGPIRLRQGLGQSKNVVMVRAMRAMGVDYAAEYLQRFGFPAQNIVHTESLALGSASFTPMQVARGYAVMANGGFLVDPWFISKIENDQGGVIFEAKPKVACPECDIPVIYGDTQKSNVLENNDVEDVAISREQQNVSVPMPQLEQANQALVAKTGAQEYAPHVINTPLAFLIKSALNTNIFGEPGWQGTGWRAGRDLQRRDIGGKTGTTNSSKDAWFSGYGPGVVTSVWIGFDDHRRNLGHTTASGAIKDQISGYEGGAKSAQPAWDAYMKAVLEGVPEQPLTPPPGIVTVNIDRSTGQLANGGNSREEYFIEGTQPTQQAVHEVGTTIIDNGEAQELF
# [2] = test system: Escherichia coli; assay: Antibacterial activity against Escherichia coli UFR39 measured after 16 to 20 hrs by broth microdilution method; format: functional
# Outline: (§1)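 Broth microdilution MICs following CLSI M7-A7, run against genotyped carbapenem-resistant E. coli and P. aeruginosa strains.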
# [3] = test system: Escherichia coli; assay: Inhibition of Escherichia coli PBP3
# [4] = molecular target: T2, Penicillin-binding protein 1B (Escherichia coli K-12) (UniProt P02919); assay: Inhibition of Escherichia coli PBP1b
# T2 sequence (whole entry): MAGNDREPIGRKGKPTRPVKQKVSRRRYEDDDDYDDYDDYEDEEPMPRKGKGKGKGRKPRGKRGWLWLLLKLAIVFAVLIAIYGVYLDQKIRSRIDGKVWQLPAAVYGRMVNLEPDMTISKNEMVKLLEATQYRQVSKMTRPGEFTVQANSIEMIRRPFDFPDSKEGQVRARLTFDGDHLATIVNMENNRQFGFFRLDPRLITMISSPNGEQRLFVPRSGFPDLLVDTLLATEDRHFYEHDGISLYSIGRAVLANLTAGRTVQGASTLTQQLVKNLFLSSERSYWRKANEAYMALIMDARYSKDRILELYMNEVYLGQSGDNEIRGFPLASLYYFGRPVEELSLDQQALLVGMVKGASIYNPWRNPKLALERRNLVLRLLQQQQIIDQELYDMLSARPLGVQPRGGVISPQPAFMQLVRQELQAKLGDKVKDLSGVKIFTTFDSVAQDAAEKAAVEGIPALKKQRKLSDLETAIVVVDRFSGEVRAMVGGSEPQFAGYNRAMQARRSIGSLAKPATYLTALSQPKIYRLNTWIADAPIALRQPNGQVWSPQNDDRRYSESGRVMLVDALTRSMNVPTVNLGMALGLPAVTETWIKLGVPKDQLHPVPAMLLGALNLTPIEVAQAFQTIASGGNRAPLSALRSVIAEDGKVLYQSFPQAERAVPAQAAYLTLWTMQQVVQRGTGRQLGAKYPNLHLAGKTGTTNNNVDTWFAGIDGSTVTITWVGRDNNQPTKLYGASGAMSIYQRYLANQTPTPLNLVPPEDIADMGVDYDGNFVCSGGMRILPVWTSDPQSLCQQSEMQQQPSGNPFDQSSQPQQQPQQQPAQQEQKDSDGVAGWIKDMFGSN
# [5] = molecular target: T3, Peptidoglycan D,D-transpeptidase MrdA (Escherichia coli K-12, UniProt P0AD65); assay: (§2) Inhibition of bocillin-FL binding to Escherichia coli K12 NusA-fused/His6-tagged PBP2 (57 to 615 residues) expressed in Escherichia coli BL21(DE3) preincubated for 30 mins followed by bocillin-FL addition by RT-fluorescence anisotropy method
# T3 sequence (P0AD65 whole entry): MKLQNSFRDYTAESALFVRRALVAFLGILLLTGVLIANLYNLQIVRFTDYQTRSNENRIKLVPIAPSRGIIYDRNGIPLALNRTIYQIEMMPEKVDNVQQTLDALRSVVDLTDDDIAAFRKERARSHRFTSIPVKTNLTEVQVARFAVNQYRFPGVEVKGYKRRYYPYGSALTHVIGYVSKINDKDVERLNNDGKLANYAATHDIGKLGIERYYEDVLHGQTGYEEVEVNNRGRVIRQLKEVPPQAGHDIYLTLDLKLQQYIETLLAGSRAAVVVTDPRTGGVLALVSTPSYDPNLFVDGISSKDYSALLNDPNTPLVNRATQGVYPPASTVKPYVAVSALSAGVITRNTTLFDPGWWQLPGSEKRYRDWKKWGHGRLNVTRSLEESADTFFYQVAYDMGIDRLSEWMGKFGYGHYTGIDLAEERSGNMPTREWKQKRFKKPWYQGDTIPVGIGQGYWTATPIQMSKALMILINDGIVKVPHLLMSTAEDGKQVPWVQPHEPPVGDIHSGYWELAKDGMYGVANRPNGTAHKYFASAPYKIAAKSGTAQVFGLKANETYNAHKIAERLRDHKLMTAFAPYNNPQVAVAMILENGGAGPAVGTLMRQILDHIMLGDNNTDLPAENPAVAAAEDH
# [6] = test system: Pseudomonas aeruginosa; assay: Antibacterial activity against Pseudomonas aeruginosa UFR49 measured after 16 to 20 hrs by broth microdilution method; format: functional
# [7] = molecular target: T4, Peptidoglycan D,D-transpeptidase MrdA (Escherichia coli K-12) (UniProt P0AD65); assay: as §2
# T4 sequence (whole entry): T3 sequence (P0AD65 whole entry)
# [8] = test system: Escherichia coli; assay: Antibacterial activity against Escherichia coli clinical isolates measured after 16 to 20 hrs by broth microdilution method; format: functional; outline: as §1
# [9] = test system: Pseudomonas aeruginosa; assay: Antibacterial activity against Pseudomonas aeruginosa clinical isolates measured after 16 to 20 hrs by broth microdilution method; format: functional; outline: as §1
# [10] = test system: Bacteria; assay: Inhibition of bacterial beta-lactamase CTX-M-15
# [11] = test system: Bacteria; assay: Inhibition of bacterial OXA-48
# [12] = molecular target: T5, Penicillin-binding protein 1B (Pseudomonas aeruginosa) (UniProt Q9X6W0); assay: Inhibition of Pseudomonas aeruginosa PBP1b up to 200 uM
# T5 sequence (whole entry): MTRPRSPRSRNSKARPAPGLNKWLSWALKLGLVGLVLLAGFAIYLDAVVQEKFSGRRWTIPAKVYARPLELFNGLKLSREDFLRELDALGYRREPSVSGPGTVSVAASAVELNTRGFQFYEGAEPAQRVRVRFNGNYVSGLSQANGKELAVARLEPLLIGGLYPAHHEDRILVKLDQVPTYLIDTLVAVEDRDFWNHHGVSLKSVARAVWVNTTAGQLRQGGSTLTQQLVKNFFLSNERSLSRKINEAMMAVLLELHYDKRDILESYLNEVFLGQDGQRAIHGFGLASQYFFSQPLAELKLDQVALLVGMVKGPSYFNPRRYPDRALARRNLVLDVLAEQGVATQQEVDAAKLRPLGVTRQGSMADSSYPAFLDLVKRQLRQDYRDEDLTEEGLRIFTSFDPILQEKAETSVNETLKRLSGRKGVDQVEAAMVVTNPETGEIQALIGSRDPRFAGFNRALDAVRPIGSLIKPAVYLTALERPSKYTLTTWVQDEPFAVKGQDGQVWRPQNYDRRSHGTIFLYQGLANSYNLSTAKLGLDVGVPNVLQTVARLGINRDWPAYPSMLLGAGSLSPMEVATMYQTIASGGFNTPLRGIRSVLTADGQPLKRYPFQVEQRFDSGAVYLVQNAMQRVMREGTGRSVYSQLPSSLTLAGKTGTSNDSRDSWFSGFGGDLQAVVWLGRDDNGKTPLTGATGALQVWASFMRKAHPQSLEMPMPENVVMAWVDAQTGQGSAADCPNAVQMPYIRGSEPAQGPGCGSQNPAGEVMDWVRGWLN
# [13] = molecular target: Penicillin-binding protein 3 (Pseudomonas aeruginosa) (UniProt Q51504); assay: Inhibition of Pseudomonas aeruginosa PBP3 up to 200 uM
# [14] = molecular target: T1, Penicillin-binding protein 1A (Escherichia coli K-12); assay: Inhibition of Escherichia coli PBP1a up to 200 uM
# [15] = test system: Bacteria; assay: Inhibition of bacterial beta-lactamase SHV-1
# [16] = molecular target: Penicillin-binding protein 1A (Pseudomonas aeruginosa PAO1) (UniProt Q07806); assay: Inhibition of Pseudomonas aeruginosa PBP1a up to 200 uM
# [17] = test system: Bacteria; assay: Inhibition of bacterial beta-lactamase KPC-2
# [18] = test system: Bacteria; assay: Inhibition of bacterial OXA-15
# [19] = test system: Escherichia coli; assay: Inhibition of Escherichia coli PBP3 up to 200 uM
# [20] = test system: Bacteria; assay: Inhibition of bacterial CMY-37
# [21] = molecular target: T4, Peptidoglycan D,D-transpeptidase MrdA (Escherichia coli K-12); assay: Binding affinity to Escherichia coli K12 NusA-fused/His6-tagged PBP2 (57 to 615 residues) expressed in Escherichia coli BL21(DE3) assessed as melting temperature at protein to compound ratio of 1:10 measured after 30 mins using SYPRO orange dye by RT-PCR-based fluorescence assay (reference value: 47 +/- 0.5 degC)
# Outline: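 Thermal unfolding was monitored with SYPRO Orange dye in a real-time PCR instrument, at a protein/ligand ratio of 1/10. Tm was taken at the inflexion point of the denaturation curve and reported ±0.5 °C.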
# [22] = test system: Enterobacter cloacae; assay: Inhibition of Enterobacter cloacae P99 AmpC
# [23] = molecular target: Beta-lactamase TEM (Bacteria) (UniProt P62593); assay: Inhibition of bacterial beta-lactamase TEM-1
# [24] = molecular target: T2, Penicillin-binding protein 1B (Escherichia coli K-12); assay: Inhibition of Escherichia coli PBP1b up to 200 uM
# Sequence of Beta-lactamase TEM (Bacteria) (P62593 whole entry): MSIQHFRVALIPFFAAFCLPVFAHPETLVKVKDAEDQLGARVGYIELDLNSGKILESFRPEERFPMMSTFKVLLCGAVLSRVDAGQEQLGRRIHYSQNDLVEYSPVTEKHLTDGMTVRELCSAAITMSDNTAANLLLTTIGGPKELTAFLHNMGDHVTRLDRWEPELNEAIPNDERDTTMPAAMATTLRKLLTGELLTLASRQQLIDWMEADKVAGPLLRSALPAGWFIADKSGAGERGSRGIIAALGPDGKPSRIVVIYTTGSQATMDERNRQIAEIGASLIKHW
# Sequence of Penicillin-binding protein 1A (Pseudomonas aeruginosa PAO1) (Q07806 whole entry): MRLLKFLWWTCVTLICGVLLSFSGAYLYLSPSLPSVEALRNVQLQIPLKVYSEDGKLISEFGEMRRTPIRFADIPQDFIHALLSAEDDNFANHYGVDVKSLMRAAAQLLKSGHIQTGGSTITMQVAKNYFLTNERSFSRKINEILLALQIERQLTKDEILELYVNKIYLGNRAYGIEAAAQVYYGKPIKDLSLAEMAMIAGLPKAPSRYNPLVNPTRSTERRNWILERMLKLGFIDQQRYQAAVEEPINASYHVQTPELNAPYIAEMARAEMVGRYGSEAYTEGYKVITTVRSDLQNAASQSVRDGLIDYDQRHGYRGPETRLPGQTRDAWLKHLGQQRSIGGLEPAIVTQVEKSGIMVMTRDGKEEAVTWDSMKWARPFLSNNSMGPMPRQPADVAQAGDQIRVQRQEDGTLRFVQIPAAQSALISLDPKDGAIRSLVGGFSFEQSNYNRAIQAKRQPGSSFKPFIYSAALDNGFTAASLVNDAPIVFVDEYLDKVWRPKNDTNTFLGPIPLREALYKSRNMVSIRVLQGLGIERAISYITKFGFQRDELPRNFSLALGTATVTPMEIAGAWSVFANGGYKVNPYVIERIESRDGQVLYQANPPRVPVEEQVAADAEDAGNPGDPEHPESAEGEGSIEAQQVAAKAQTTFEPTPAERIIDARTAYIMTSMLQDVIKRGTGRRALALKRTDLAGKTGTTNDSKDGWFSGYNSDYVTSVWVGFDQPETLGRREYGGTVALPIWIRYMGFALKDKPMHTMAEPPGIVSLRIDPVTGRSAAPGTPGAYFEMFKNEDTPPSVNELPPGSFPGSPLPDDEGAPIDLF
# Sequence of Penicillin-binding protein 3 (Pseudomonas aeruginosa) (Q51504 as listed by the source): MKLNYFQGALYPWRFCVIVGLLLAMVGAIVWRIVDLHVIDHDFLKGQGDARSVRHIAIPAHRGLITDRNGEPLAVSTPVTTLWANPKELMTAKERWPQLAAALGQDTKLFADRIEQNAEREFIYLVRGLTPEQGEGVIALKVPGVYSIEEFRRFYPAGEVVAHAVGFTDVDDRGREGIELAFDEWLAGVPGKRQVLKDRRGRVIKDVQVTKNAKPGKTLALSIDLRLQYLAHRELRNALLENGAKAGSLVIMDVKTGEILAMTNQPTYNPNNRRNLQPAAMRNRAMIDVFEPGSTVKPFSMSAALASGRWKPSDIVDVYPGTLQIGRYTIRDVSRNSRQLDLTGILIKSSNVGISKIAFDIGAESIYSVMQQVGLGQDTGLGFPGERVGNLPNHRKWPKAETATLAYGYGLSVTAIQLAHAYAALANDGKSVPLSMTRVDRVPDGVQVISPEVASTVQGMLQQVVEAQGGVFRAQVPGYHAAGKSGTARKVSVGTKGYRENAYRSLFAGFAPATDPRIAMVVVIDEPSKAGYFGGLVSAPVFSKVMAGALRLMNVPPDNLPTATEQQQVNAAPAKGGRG
Compound,inhibition [1],MIC [2] [µg/mL],inhibition [3],inhibition [4],IC50 [5] [nM],MIC [6] [µg/mL],MIC50 [8] [µg/mL],MIC90 [8] [µg/mL],MIC50 [9] [µg/mL],MIC90 [9] [µg/mL],also measured
CC(C)(O/N=C(\C(=O)N[C@@H]1C(=O)N2C(C(=O)[O-])=C(C[n+]3ccccc3)CS[C@H]12)c1csc(N)n1)C(=O)O [CEFTAZIDIME],–,> 256,–,–,–,64,> 32,> 32,> 32,> 32,–
O=C(NNC(=O)[C@@H]1CC[C@@H]2CN1C(=O)N2OS(=O)(=O)O)[C@@H]1CCCNC1 [ZIDEBACTAM],–,–,–,–,–,–,32,> 32,8,16,–
O=C1N2CC=C(c3ccccn3)C(C2)N1OS(=O)(=O)[O-].[Na+] (stereo not drawn),inactive,–,inactive,inactive,–,> 32,–,–,–,–,inhibition [7]: Active
C[C@@H](O)[C@H]1C(=O)N2C(C(=O)O)=C(S[C@@H]3CN[C@H](C(=O)N(C)C)C3)[C@H](C)[C@H]12 [MEROPENEM],–,128,–,–,–,–,0.5,> 32,8,> 32,–
O=C1N2CC=C(c3cnoc3)C(C2)N1OS(=O)(=O)[O-].[Na+] (stereo not drawn),–,–,–,–,17,> 32,–,–,–,–,–
O=C1N2CC=C(c3ccncc3)C(C2)N1OS(=O)(=O)[O-].[Na+] (stereo not drawn),inactive,–,inactive,inactive,–,> 32,–,–,–,–,inhibition [7]: Active
O=C1N2CCCC(C2)N1OS(=O)(=O)[O-].[Na+] (stereo not drawn),inactive,> 32,inactive,inactive,> 200000,> 32,–,–,–,–,–

# More lines, main results first:
inhibition [1],MIC [2] [µg/mL],inhibition [3],inhibition [4],IC50 [5] [nM],MIC [6] [µg/mL],MIC50 [8] [µg/mL],MIC90 [8] [µg/mL],MIC50 [9] [µg/mL],MIC90 [9] [µg/mL],Compound,also measured
inactive,16,inactive,inactive,570,> 32,–,–,–,–,O=C1N2CC=CC(C2)N1OS(=O)(=O)[O-].[Na+] (stereo not drawn),–
inactive,–,inactive,inactive,–,> 32,–,–,–,–,O=C1N2CC=C(c3cccnc3)C(C2)N1OS(=O)(=O)[O-].[Na+] (stereo not drawn),inhibition [7]: Active
inactive,4,inactive,inactive,25,> 32,–,–,–,–,O=C1N2CC=C(c3cnco3)C(C2)N1OS(=O)(=O)[O-].[Na+] (stereo not drawn),–
–,16 to 32,–,–,590,> 32,32,> 32,> 32,> 32,NC(=O)[C@@H]1CC[C@@H]2CN1C(=O)N2OS(=O)(=O)[O-].[Na+] [AVIBACTAM SODIUM],–
–,–,–,–,–,> 32,–,–,–,–,O=C1N2CC=C(c3ncco3)C(C2)N1OS(=O)(=O)[O-].[Na+] (stereo not drawn),–
inactive,0.016,inactive,inactive,10,2,0.031,> 32,1,16,NC[C@@H]1C=C(c2cnco2)[C@@H]2CN1C(=O)N2OS(=O)(=O)O (relative stereo),inhibition [10]: Active; inhibition [11]: Active; inhibition [12]: inactive; inhibition [13]: inactive; inhibition [14]: inactive; inhibition [15]: Active; inhibition [16]: inactive; inhibition [17]: Active; inhibition [18]: Active; inhibition [19]: inactive; inhibition [20]: Active; Tm [21]: 55.5 °C; inhibition [22]: Active; inhibition [23]: Active; inhibition [24]: inactive
